# Source: PubChem (several laboratories)
# Yeast life ext: compounds extending yeast replicative lifespan, primary screen, S. cerevisiae, OD615. 130,000 compounds, 0.68% hits. inhibition of the nicotinamide effect, % at 10 µM. S. cerevisiae growth with nicotinamide; deaD strain in restrictive glucose medium. AID 775, 2007;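 active = inhibition above a set limit, placed 3 SD over the median of all compounds, cut at about 26% in these data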;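 note: 0% = nicotinamide-treated wells and 100% = cells grown without nicotinamide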
#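 Material: Modified budding yeast, DeaD strain | Medium: Restrictive glucose medium | Probe or stimulus: 1.5 mM nicotinamide | Dosing: Single dose 10 µM compound, 0.25% DMSO | Times: 48 h at 30 °C | Technique: OD615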
# RAM inhibit: inhibitors of the yeast RAM network, primary screen, dse1pr::URA3 reporter, 5-FOA selection | inhibition, % at 50 µM | AID 868, 2007 | 190,000 compounds, 1.8% hits | S. cerevisiae dse1pr::URA3 reporter, 5-FOA growth OD615, 2 d; analog-sensitive cbk1-as2 kinase mutant strain;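 active = inhibition above a set limit, 3 SD over mean compound inhibition, cut at about 8.4% in these data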;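 note: 0% = DMSO-only wells with no growth and 100% = 10 µM 1-NA-PP1 full growth; inhibition rescues growth on 5-FOA so higher OD means more RAM inhibition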
# Yeast growth inh: growth inhibitors of yeast BB579 in restrictive medium, primary screen, yeast lifespan-shortening project, S. cerevisiae. OD615, 48 h. inhibition, % at 10 µM. 140,000 compounds, 0.51% hits;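 active = inhibition above a set limit, 3 SD over the mean compound inhibition, cut at about 44% in these data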
#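 test system = yeast BB579 (DeaD) | buffer or medium = restrictive CSMM-D medium | doses = single compound dose of 10 µM, 0.25% DMSO final | times = 4 h preincubation and 48 h exposure at 30 °C | technique = culture absorbance at 615 nm | benchmarks = amphotericin B 10 µg/mL, positive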
# Measles CPE: compounds protecting cells from measles virus cytopathic effect, primary screen, measles RdRp inhibitor project, single point, MLSMR library, absorbance. Measles virus-infected cells, CPE protection. protection (pct of control), % at 4 µM. 140,000 compounds, 1.5% hits; in the data active = protection mostly above about 24%, no sharp cut-off; inactive = mostly below about 26%
# Phagocyt inh: inhibitors of macrophage phagocytosis, primary screen, imaging, J774A.1 cells, IgG beads; AID 1029, 2008; inhibition, % at 5 µM; 110,000 compounds, 0.07% hits; J774A.1 macrophage IgG-bead phagocytosis;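 active = inhibition above the mean of the plate negative controls plus 5 SD, cut at about 13% in these data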;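 note: phagocytic index as fraction of beads internalized from green versus red external bead signal; plate controls were DMSO negative control for no effect and cytochalasin-D positive control for full effect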
# An asterisk follows results filed as active; x = no result shown; [ ] = remark or other dose. In the library only some 3.6% were active in any assay of this set; here they are far more common.
SMILES,Yeast life ext,RAM inhibit,Yeast growth inh,Measles CPE,Phagocyt inh
Cc1ccc(C)c(NC(=O)c2ccccn2)c1,-10,1,-42,4,1
CCOC(=O)c1c(NC(=O)Cc2cccs2)sc2c1CCCC2,-13,2,-29,18,-1
CC(=O)Nc1ccc(C(=O)N(C)C(C(=O)Nc2ccccc2)c2ccccn2)cc1 (stereo not given),2,0,-11,4,-3
COc1cccc(CNC(=O)c2cc3oc4ccccc4c3n2C)c1OC,-4,4,-78,72*,0
CCCNC(=O)NC(=O)CSc1cccc(C(F)(F)F)c1,x,2,x,x,x
CCCCC/C(=N\NC(=O)Nc1ccccc1)c1ccccc1,x,9.5*,x,x,x
NC(=O)c1c(NC(=O)Cc2cccs2)sc2c1CCC2,-11,3,-43,45*,-1
Cc1ccc(C)c(NC(=O)c2ccc3ccccc3n2)c1,-11,10*,-34,7,-1
CCOc1cc(/C=C2/C(=N)N3OC(C)=CC3=NC2=O)ccc1OCCOc1ccccc1,-4,4,-24,1,-1
COc1ccc(CCNc2oc(-c3ccc(OC)c(OC)c3)nc2C#N)cc1,-23,11*,-35,4,-1
Cc1noc(C)c1S(=O)(=O)N1CCC(C(=O)N2CCN(c3ccc(F)cc3)CC2)CC1,-7,-1,-34,3,-3
CCn1c(C(=O)N2CCc3ccccc3C2)cc2oc3ccccc3c21,-12,6,-10,23,x
CCCCNC(=O)COc1ccccc1C(=O)c1cc(C#N)c(=O)n(CCOC)c1,-1,0,-10,42*,x
Cc1cccc(OCc2nnc(SCC(=O)N3CC(=O)Nc4ccccc43)o2)c1,x,1,x,x,x
COc1ccc(CNC(=O)C(c2ccc(C)cc2)N(Cc2cccs2)C(=O)c2ccc3c(c2)OCCO3)cc1 (stereo not given),4,8.7*,-59,4,x
Nc1ccc2nc(-c3ccccc3)[nH]c2c1,-28,4,-1,57*,x
CCOc1ccc(NC(=O)c2oc3ccccc3c2NC(=O)CC)cc1,-10,4,-58,4,x
Cc1[nH]c(=S)sc1Cc1ccc(F)cc1,0,-1,-29,0,-8
Nc1c([N+](=O)[O-])c(=O)oc2ccccc12,x,2,x,x,x
CCCSc1nc2c3c(sc2c(=O)[nH]1)CC(C)(CC)OC3 (stereo not given),x,8.8*,x,x,x
COc1ccc(/C=N\NC(=O)COc2ccccc2)c(C(=O)O)c1OC,-1,3,-27,9,-1
CNc1nc(SCc2ccc(C)cc2)nc2c1CCCC2,-11,1,24,57*,x
CC(=O)Cc1nsc(Nc2ccc(Cl)cc2)n1,x,1,x,x,x
Cc1ccccc1Nc1nc(N)nc(COC(=O)c2cccn2C)n1,-10,1,-6,4,0
CCOc1ccccc1CNC(=O)c1cc2oc3ccccc3c2n1CC,-3,8,6,35*,186*
SMILES,Yeast life ext,RAM inhibit,Yeast growth inh,Measles CPE,Phagocyt inh
COc1ccccc1-c1cc(C(=O)N2CCN(c3ccc(F)cc3)CC2)no1,-11,9.4*,-47,7,1
Cc1ccc(C(C(=O)NCc2ccccc2)N(Cc2cccs2)C(=O)c2ccc3c(c2)OCCO3)cc1 (stereo not given),3,5,-23,14,-3
C[C@@H]1CC[C@H]2C(=O)N3[C@@H](CC[C@@H](C)[C@@H]3c3ccc(Br)cc3)C(=O)N2[C@H]1c1ccc(Br)cc1,3,2,-21,10,x
CCOC(=O)c1cnc(SCC(=O)N2CCOCC2)nc1N,x,1,x,x,x
COc1ccc(/C=C/C=C2\N=C(SC)SC2=O)cc1,5,11*,-47,3,-1
COCCn1cc(C(=O)c2cc(Br)ccc2O)cc(C#N)c1=O,x,4,x,x,x
COCCN(C(=O)Cc1cccs1)C(C(=O)NCc1ccc(OC)cc1)c1ccc(OC)cc1 (stereo not given),-7,0,2,40*,2
CCCNC(=O)CSc1nc2ccc(OCC)cc2s1,x,3,x,x,x
CCOC(=O)c1cc(-c2ccccc2)sc1NC(=O)C(C)Sc1nnc(C)s1 (stereo not given),5,11*,-6,6,-4
CCOC(=O)c1cc(-c2ccccc2)sc1NC(=O)C(C)Sc1nnnn1C (stereo not given),-22,5,-45,1,-1
CCCOc1ccc(-c2nn(-c3ccccc3)cc2/C=C2\SC(N)=NC2=O)cc1,6,8.8*,-39,6,-1
C=CCN1C(=O)C(Cc2ccc(F)cc2)S/C1=N/N=C/c1ccco1 (stereo not given),-1,4,-16,9,-1
CC(C)[C@H](NC(=O)c1ccco1)C(=O)OCC(=O)Nc1ccccc1OC(F)F,x,0,x,x,x
Cc1ccc(-n2nnnc2SCC(=O)NC2CCCc3ccccc32)c(C)c1 (stereo not given),-2,8.5*,-47,3,0
CN(c1cccc(NC(=O)CN(c2cccc(F)c2)S(C)(=O)=O)c1)S(C)(=O)=O,x,1,x,x,x
COc1ccccc1CNC(=O)COC(=O)[C@H](Cc1c[nH]c2ccccc12)NC(=O)c1cccs1,-3,4,-17,3,-10
Cc1cccc(-n2nc3c(c2NC(=O)c2ccco2)CSC3)c1C,0,1,-30,28*,-1
CCn1c(=O)c(C(=O)Nn2c(C)nc3ccccc3c2=O)c(O)c2ccccc21,-23,0,99*,12,0
COc1ccc(CNC(=O)C(c2cccs2)N(Cc2ccco2)C(=O)Cc2cccs2)cc1 (stereo not given),x,11*,-47,25,x
COc1cc2nc(CN(C)Cc3ccc(OC)c(OC)c3OC)[nH]c(=O)c2cc1OC,x,4,x,x,x
NC1=NC(=O)/C(=C/c2cn(CCC(=O)O)nc2-c2ccc(F)cc2)S1,1,8,-3,22,-9
CCOc1ccc2nc(SCC(=O)N3CCCc4ccccc43)sc2c1,-9,10.0*,-54,13,x
Cc1cc(C)c(NC(=O)NC(=O)C(Cl)(Cl)Cl)c(C)c1,x,2,x,x,x
Cc1ccc(NC(=O)CN2C(=O)CSC2=O)cc1,x,2,-21,3,x
O=C(O)CCCSc1nccn1-c1ccccc1,x,0,x,x,x
CC(CCc1ccccc1)NC(=O)c1nnc(Cc2ccc(Cl)cc2)o1 (stereo not given),-9,8.7*,12,25,0
CCOC(=O)c1cc(CC)sc1NC(=O)c1cc(OCC)c(OCC)c(OCC)c1,-1,10*,-25,2,0
CCOc1ccc2nc(SCC(=O)NC3CCCc4ccccc43)sc2c1 (stereo not given),11,7,-27,15,70*[artifact]
CC(CCc1ccccc1)NC(=O)c1cccs1 (stereo not given),-25,0,-20,4,x
Cn1cc(CN2C[C@]3(C)C[C@H]2CC(C)(C)C3)c(-c2ccc3c(c2)OCCO3)n1,x,1,x,x,x
